Reference: ChEMBL document CHEMBL1142298, “Synthesis and dopamine receptor affinities of N-alkyl-11-hydroxy-2-methoxynoraporphines: N-alkyl substituents determine D1 versus D2 receptor selectivity” (J Med Chem, 2008)

What was measured:
D(1A) dopamine receptor = D(1A) dopamine receptor (Rattus norvegicus, UniProt P18901); experiment: Displacement of [3H]SCH-23390 from dopamine D1 receptor in rat striatum
Procedure, shortened: (§1)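 Competitive radioligand binding on membrane homogenates prepared from rat striatum tissue, following a previously published procedure.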

D(2) dopamine receptor = D(2) dopamine receptor (Rattus norvegicus, UniProt P61169); experiment: Displacement of [3H]neomonapride from dopamine D2 receptor in rat striatum; procedure, shortened: as §1
Rattus norvegicus = species on record: Rattus norvegicus; experiment: Selectivity ratio of rat dopamine D2 receptor to rat dopamine D1 receptor

Sequence of D(1A) dopamine receptor (P18901 whole entry): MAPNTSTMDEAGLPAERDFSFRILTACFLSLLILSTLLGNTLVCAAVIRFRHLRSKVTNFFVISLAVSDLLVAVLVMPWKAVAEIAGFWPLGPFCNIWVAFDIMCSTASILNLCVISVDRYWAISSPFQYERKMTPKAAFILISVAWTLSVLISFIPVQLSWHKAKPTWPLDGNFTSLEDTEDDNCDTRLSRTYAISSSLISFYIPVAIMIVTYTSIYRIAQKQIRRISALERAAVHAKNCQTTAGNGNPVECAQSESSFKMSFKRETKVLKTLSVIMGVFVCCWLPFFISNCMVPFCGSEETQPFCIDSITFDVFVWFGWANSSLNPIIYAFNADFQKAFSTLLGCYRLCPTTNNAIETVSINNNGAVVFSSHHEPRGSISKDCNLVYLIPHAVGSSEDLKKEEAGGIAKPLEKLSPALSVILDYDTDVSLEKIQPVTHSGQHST
Sequence of D(2) dopamine receptor (P61169 whole entry): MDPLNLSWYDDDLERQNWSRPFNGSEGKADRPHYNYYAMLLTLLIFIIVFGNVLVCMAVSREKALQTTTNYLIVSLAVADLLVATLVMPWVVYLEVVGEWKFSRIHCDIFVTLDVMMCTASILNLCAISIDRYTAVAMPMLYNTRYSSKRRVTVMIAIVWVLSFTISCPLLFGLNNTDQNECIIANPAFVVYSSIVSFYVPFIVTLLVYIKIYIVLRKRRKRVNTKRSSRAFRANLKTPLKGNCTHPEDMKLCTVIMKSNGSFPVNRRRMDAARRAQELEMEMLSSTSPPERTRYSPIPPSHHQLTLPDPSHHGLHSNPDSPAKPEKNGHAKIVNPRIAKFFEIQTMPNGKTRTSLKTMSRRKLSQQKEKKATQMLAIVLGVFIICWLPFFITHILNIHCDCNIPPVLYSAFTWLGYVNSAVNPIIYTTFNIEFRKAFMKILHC

CCN1CCc2cc(OC)cc3c2[C@H]1Cc1cccc(O)c1-3
Ki (D(1A) dopamine receptor): 0.13 µM
Ki (D(2) dopamine receptor): 0.028 µM
Ratio Ki (Rattus norvegicus): 4.6

CN1CCc2cccc3c2[C@H]1Cc1cccc(O)c1-3
Ki (D(1A) dopamine receptor): 0.0265 µM
Ki (D(2) dopamine receptor): 0.108 µM
Ratio Ki (Rattus norvegicus): 0.24

COc1cc2c3c(c1)-c1c(O)cccc1C[C@H]3N(C)CC2
Ki (D(1A) dopamine receptor): 0.046 µM
Ki (D(2) dopamine receptor): 0.235 µM
Ratio Ki (Rattus norvegicus): 0.19

CCCN1CCc2cc(OC)cc3c2[C@H]1Cc1ccc(O)c(O)c1-3
Ki (D(1A) dopamine receptor): 6.45 µM
Ki (D(2) dopamine receptor): 0.0013 µM
Ratio Ki (Rattus norvegicus): 4860

CCCCN1CCc2cc(OC)cc3c2[C@H]1Cc1cccc(O)c1-3
Ki (D(1A) dopamine receptor): > 10 µM
Ki (D(2) dopamine receptor): > 10 µM

COc1cc2c3c(c1)-c1c(ccc(O)c1O)C[C@H]3N(C)CC2
Ki (D(1A) dopamine receptor): > 10 µM
Ki (D(2) dopamine receptor): 0.0035 µM
Ratio Ki (Rattus norvegicus): > 2860
